Source: ChEMBL document CHEMBL4513216, “Probing the Open Global Health Chemical Diversity Library for Multistage-Active Starting Points for Next-Generation Antimalarials” (ACS Infect Dis, 2020)

experiment: Toxicity liver stage against HepG2, at 10uM; assay type: cell-based; design: test concentration 10 uM, cell line HepG2-A16-CD81EGFP; conditions: human, HepG2-A16-CD81EGFP cells; read-out: INHIBITION
In short: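 Uninfected HepG2-A16-CD81EGFP cells, 3 × 10^3 per well, 1536-well, plated on prespotted compound at 10 μM final, parasite-free screening media added to match infected plates; puromycin 10 μM positive, DMSO 0.5% negative; run in parallel with 48 h PbLuc assay at 37 °C, 5% CO2; viability by CellTiter-Glo luminescence, normalized to controls.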

SMILES	cytotoxicity at 10 µM
COc1ccc(C(=O)c2cnc(C(C)C)n2C)cc1	15.5%
c1cc(-c2c[nH]c([C@@H]3COCCN3C3CCOCC3)n2)ccn1	-0.113%
CC(C)(C)CC(=O)NC[C@H]1OC[C@@H](NC2CCC(F)(F)CC2)[C@@H]1O	-1.23%
Cn1ncc2c1NC(=O)CC2c1ccc(Cl)cc1Cl (configuration not stated)	59.9%
Cn1ncc(Cl)c1C(=O)N1CCc2nc3sccc3c(=O)n2CC1	-26.7%
CN(C(=O)c1ccnn1C)[C@@H]1CCC[C@@H](Oc2ccccc2)[C@@H]1O	-35.9%
Cc1ccccc1CN(C)C(=O)c1cc(C2CCCN2C)ccn1 (configuration not stated)	-4.76%
Cc1noc2nc(C3CCCN(Cc4ccncc4)C3)cc(C(F)F)c12 (configuration not stated)	-16.7%
CNC(=O)C1(c2cnccn2)CCCN1C(=O)c1c(F)cccc1F (configuration not stated)	-24.1%
Cc1csc(C(Cc2ccsc2)NC(=O)Cn2cccnc2=O)n1 (configuration not stated)	-22.2%
O=C(c1ccncc1)N1CCC(Cc2cnc3[nH]ccc3c2)CC1	-1.86%
Cc1ccccc1CNC(=O)c1ccccc1-n1cnc(CN)c1	-7.22%
Cc1cn[nH]c1C1CCCCN1C(=O)CCc1c(C)n[nH]c1C (configuration not stated)	-10.5%
CC(C)c1noc(CCC(=O)Nc2cc(F)ccc2F)n1	-15.4%
CCOCCC(=O)Nc1cccc(Cl)c1COC	-3.81%
CC(Nc1cccc(F)c1C#N)c1cccc(S(N)(=O)=O)c1 (configuration not stated)	12.8%
CN(Cc1ccccn1)C(=O)C(c1ccccc1)N1CCSCC1 (configuration not stated)	-9.71%
COc1c(CNC(C)c2sc(C)nc2C)c(C(C)C)nn1C (configuration not stated)	7.97%
Cc1cnc(C(=O)N2CCOCC2C)cn1 (configuration not stated)	-3.83%
COc1ncc(NCc2cccc(C#N)c2)cc1C(N)=O	5.85%
CCN(C(=O)CS(=O)(=O)c1cc(OC)c(OC)cc1C)C1CC1	-3.91%
O=C(Cc1cccnc1)NCCS(=O)(=O)c1ccccc1F	6.72%
COc1ccc(NC(=O)NCC(C)N2CCc3ccccc32)cc1 (configuration not stated)	-2.42%

SMILES	cytotoxicity at 10 µM
CCc1csc(C2CCCN(C(=O)CCn3cc(C)cn3)C2)n1 (configuration not stated)	1.82%
CC(C(=O)N(C)C)N1CCCN(C(=O)Oc2ccccc2)CC1 (configuration not stated)	-0.37%
O=C(CCCn1cncn1)N1CCCCC1c1nccs1 (configuration not stated)	8.6%
Cn1cc(C(=O)N(Cc2ccco2)Cc2cccs2)ccc1=O	-0.0261%
CN(Cc1nccn1C)C(CO)c1cccc(Br)c1 (configuration not stated)	-1.29%
Cc1cnc(CCN(C)C(=O)c2cccc(N(C)C)c2)s1	2.05%
CN1CCN(S(=O)(=O)c2ccc(Cl)c(Cl)c2)c2cnccc21	5.57%
CN(C)c1nccc(N(C)C2CCOCC2)n1	3.13%
N#Cc1c(F)cccc1N1CCN(S(=O)(=O)c2cccs2)CC1	14.2%
CS(=O)(=O)c1ccc(CNCC2CCN(CCO)CC2)cc1	-18.8%
COCCCNc1nc(CNC(C)=O)cc(-c2ccco2)n1	-5.52%
CC(C)[C@H](NS(C)(=O)=O)C(=O)NCc1cc(-c2ccccc2)n[nH]1	-8.94%
N[C@H]1CN(C(=O)CCc2cc(Cl)no2)C[C@@H]1c1ccccc1	-7.03%
Cc1nc(CN2CCCn3nc(CNC(=O)C4CCC4)cc3C2)co1	3.26%
CCCc1ccc(CN2CCN(C(=O)CC(C)C)[C@@H]3CS(=O)(=O)C[C@@H]32)o1	5.31%
Cc1ccc2oc(=O)n(CCC(=O)N3CCC4(CN(C)C(=O)O4)C3)c2c1 (configuration not stated)	1.66%
Cc1nc(CN(C)C(=O)c2cccc(CC3CCNCC3)c2)no1	-5.56%
COc1ccc(N2CCN(C(=O)C3CN(C)C(=O)N3)CC2(C)C)cc1 (configuration not stated)	0.254%
COCCC(=O)NCc1cccnc1-n1cnc2ccccc21	-8.42%
CC(C)N1CCC(C(=O)N2CCCN(c3ccccc3)CC2)CC1	7.4%
CCn1cc(CN(C)c2nc(C)c3ccc(S(C)(=O)=O)cc3n2)cn1	48.8%
N[C@H]1CN(C(=O)c2ccccc2OCCc2ccccc2)C[C@@H]1C1CC1	-2.68%
O=C(NC1CCOC1)c1cccc(S(=O)(=O)NCCCc2ncc[nH]2)c1 (configuration not stated)	-2.26%

SMILES	cytotoxicity at 10 µM
Cc1cnc(C(=O)N2CCCC(c3nccn3Cc3cscn3)C2)cn1 (configuration not stated)	-7.92%
OC1(CN2CCCCC2)CCN(c2cc(C(F)(F)F)ccn2)C1 (configuration not stated)	-2.22%
COc1nc(C)c(C(=O)NCc2cc(N3CCOCC3)ncn2)s1	12.9%
OCc1csc(N2CCCN(Cc3ccc(F)cc3)CC2)n1	-2.58%
COc1cccc(Cn2cc(C3=CCN(CC(=O)N(C)C)CC3)cn2)c1	-13.1%
CCN1CC(C(=O)N2CCN(c3nsc4ccccc34)CC2)CCC1=O (configuration not stated)	16.2%
CCC1(C(=O)O)CCCN(C(=O)c2ccc(N3CCN(C)CC3)cc2)C1 (configuration not stated)	-2.35%
O=S1(=O)COCCN1Cc1ccc(F)cc1Cl	14.7%
O=c1cnc2ccccc2n1CCCn1ccnc1	-3.85%
CC(C)NS(=O)(=O)c1cc(C(=O)O)cc(-c2ccc3c(c2)OCCO3)c1	-2.34%
O=C(CCn1ccnc1)N1CC[C@@H](c2ccc3ccccc3c2)[C@H](O)C1	-0.288%
CC(C)Cc1ncc2c(n1)CN(c1nc3ccccc3cc1CO)C2	1.18%
CCN(CC)C(=O)[C@@H]1C[C@H](n2cc(-c3ccccn3)nn2)CN1	-20.6%
O=C(N1CCC(Oc2ccncc2)CC1)C1(c2ccc(F)cc2)CC1	-7.66%
CCCC(=O)Nc1cccc(C(=O)N(C)CCCC2CCCO2)c1 (configuration not stated)	1.03%
NC(=O)c1cccc(CC2CCN(C(=O)CCCN3CCOCC3)C2)c1 (configuration not stated)	-11.3%
CN1CCC(c2ncc3c(n2)CCN(C(=O)CC2C=CCC2)C3)CC1 (configuration not stated)	1.68%
CC(C)OCCN1CCN(C(C)c2nc(C3CC3)no2)CC1 (configuration not stated)	2.07%
CC(C)c1nc(C2CCCN2Cc2nnc(C3CCC3)o2)no1 (configuration not stated)	-15.6%
Cc1nc(CNC(=O)NCC(O)c2ccc(F)cc2)cs1 (configuration not stated)	-10.4%
Cn1cc(C(=O)N2CCSc3ccccc32)ccc1=O	-22.9%
Cc1cnn(C2CCCN(C(=O)CCc3cscn3)C2)c1 (configuration not stated)	-12.9%
O=C(NCCN1CCCC1)C1(c2ccc(Cl)cc2)CCOCC1	-2.16%

SMILES	cytotoxicity at 10 µM
CCc1ccc(C(=O)N2CCCC(n3nc(C)nc3C)C2)o1 (configuration not stated)	-7.8%
c1ccc(-c2nc(CNCCn3cccn3)cs2)nc1	-21.1%
CCN1CCN(C2CCN(Cc3nc(C4CC4)no3)CC2)C1=O	-2.69%
COc1cccc2cc(CNC(=O)N3CCOC(C)(C)C3)oc12	-14.8%
CN1CCOC(CNCc2coc(-c3cccc(Cl)c3)n2)C1 (configuration not stated)	-15.9%
Cc1cnn(C2CCCN(C(=O)Cc3n[nH]c4ccccc34)C2)c1 (configuration not stated)	-6.8%
O=C(NCCN1CCCCCC1=O)c1ccc(=O)[nH]n1	-19.3%
NC(=O)NC(=O)CCN1CCN(c2nccs2)CC1	-33.6%
COc1ncccc1C(=O)N1CCC(Nc2ccc(C)nn2)CC1	-18.1%
CCN1CCN(C(=O)NCc2cccnc2-n2cccn2)CC1	-7.97%
COc1ncccc1CNC(=O)c1ccco1	-8.48%
c1cncc(-c2noc(CN3CCCCC3Cn3cccn3)n2)c1 (configuration not stated)	-2.42%
Cc1cc(CN(C)C(=O)c2ccc(OCC(F)(F)F)nc2)no1	-6.19%
Cc1nn(C)c(N(C)C)c1CNCc1ccccc1Cn1cccn1	-8.06%
Cc1cnn(CC2CCCCN2CC(=O)Nc2nc(C)cs2)c1 (configuration not stated)	0.109%
COc1ccc(CNC(=O)NCCCNS(C)(=O)=O)cc1OC	-10.6%
CC(=O)Nc1nc(C(=O)NCc2ccc(N3CCCCC3)cc2)cs1	-2.75%
O=C(CCNc1ncccn1)N1CCCN(c2nccs2)CC1	-14.3%
CC(Cn1cccn1)NCc1csc(Cc2ccccc2)n1 (configuration not stated)	-8.15%
COc1cc(C(=O)N2CCCC(c3cc(C)[nH]n3)C2)cc(OC)c1C (configuration not stated)	-10.5%
Cc1ccc(OCCCC(=O)NC(C)c2nnc3n2CCC3)cc1 (configuration not stated)	-15%
Cc1cnc(C(=O)NCc2cccnc2OC(C)C)cn1	-23.4%
O=C1COc2c(cccc2C(=O)N2CCCC2Cn2cccn2)N1 (configuration not stated)	-4.47%

SMILES	cytotoxicity at 10 µM
COc1ccccc1CC(=O)NS(=O)(=O)c1ccc(C(N)=O)cc1	-5.2%
Cc1cc(NC(=O)CN2CCc3cnc(C)nc3C2)on1	-5.33%
Cc1ccc(CC(=O)N2CCCC(c3cc(C)[nH]n3)C2)cn1 (configuration not stated)	-7.2%
COc1ccc(-c2nc(CN3CCc4c(ncn4C)C3)cs2)cc1	3%
Cc1cc(C(=O)NCc2ccnc(N(C)C)c2)c(C)o1	-2.43%
Cc1ncc2c(n1)CN(Cc1nc3ccccc3o1)CC2	-0.602%
CCc1nc(C2CCCN2C(=O)C2=COCC2)no1 (configuration not stated)	8.64%
CC1CCCCN1CCNC(=O)c1ccn(-c2ccc(F)cc2)n1 (configuration not stated)	-1.91%
CC(=O)N(Cc1noc(C)n1)C1CCN(CCOc2ccccc2)C1 (configuration not stated)	-2.04%
Cc1nc(CN2CCN(CC(=O)Nc3c(C)cccc3C)CC2)no1	-3.1%
CC(C)c1nnc2n1CCN(CC(=O)Nc1nncs1)C2	-4.02%
CCC(CN1CCCC1)n1cncc1-c1cnn(-c2ccccc2)c1 (configuration not stated)	5.87%
Cc1cccc(-c2noc(C)c2C(=O)NC2CCCOC2)c1 (configuration not stated)	5.2%
Cc1noc(C)c1S(=O)(=O)N1CCc2nc(C3CCNCC3)ncc2C1	-22.9%
Cc1ccc(CNC(=O)CN2CCN(CC(O)C3CC3)CC2)cc1 (configuration not stated)	4.91%
Cc1ccc(CN2CCC3(CC2)OC(C(=O)N(C)C)c2ccccc23)o1 (configuration not stated)	4.34%
FC1(F)CCN(Cc2ccccn2)CC12CCN(c1cnccn1)C2 (configuration not stated)	-108%
CN(C)C(=O)CN1C[C@H]2CC[C@@H](C1)N(Cc1ccc3nsnc3c1)C2	2.3%
COC(=O)Cn1c(=O)[nH]c2cn(-c3cccc(Cl)c3)c(=O)n21	-1.39%
Cc1nc(C(C)n2cc3[nH]cccc-3c2=O)cs1 (configuration not stated)	-3.13%
